Assay results taken from ChEMBL document CHEMBL4257579, “Analogs of penfluridol as chemotherapeutic agents with reduced central nervous system activity” (Bioorg Med Chem Lett, 2018).

Columns and labels:
[1] = molecular target: T1, Histamine H1 receptor (Homo sapiens, UniProt P35367); test: Displacement of [3H]Pyrilamine from human H1 receptor expressed in HEK cells by radioligand binding assay relative to control; format: cell-based; parameters: concentration or dose not given beside the values; conditions: concentration not given here
[2] = molecular target: T1, Histamine H1 receptor; test: Displacement of [3H]Pyrilamine from human H1 receptor expressed in HEK cells by radioligand binding assay; format: cell-based
[3] = molecular target: Sodium-dependent serotonin transporter (Homo sapiens, UniProt P31645); test: Displacement of [3H]Citalopram from human SERT expressed in HEK cells by radioligand binding assay; format: cell-based
[4] = molecular target: 5-hydroxytryptamine receptor 5A (Homo sapiens, UniProt P47898); test: Displacement of [3H]LSD from human 5-HT5A receptor expressed in Flp-In CHO cells by radioligand binding assay; format: cell-based
[5] = molecular target: 5-hydroxytryptamine receptor 6 (Homo sapiens, UniProt P50406); test: Displacement of [3H]LSD from human 5-HT6 receptor expressed in HEK cells by radioligand binding assay; format: cell-based
[6] = molecular target: Alpha-2B adrenergic receptor (Homo sapiens) (UniProt P18089); test: Displacement of [3H]Rauwolscine from human alpha 2B adrenergic receptor expressed in HEK293T cells by radioligand binding assay relative to control; format: cell-based; conditions: concentration not given here
[7] = tested on: Mus musculus; test: Toxicity in C57BL/6J mouse assessed as increase in glutamate dehydrogenase level at 5 mg/kg, ip treated daily for 7 consecutive days measured after 24 hrs post last dose […]; format: organism-based; conditions: in vivo
How it was run: (§1)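 Female C57BL6 mice given 5 mg/kg i.p. daily for 7 days; blood taken at sacrifice 24 h after last dose for clinical chemistry panel: electrolytes, minerals, total protein, albumin, globulin, A/G ratio, BUN, ALT, AST, GLDH, cholestasis markers, ALP, bilirubin, amylase, creatine kinase.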

[8] = molecular target: Alpha-2B adrenergic receptor (Homo sapiens, UniProt P18089); test: Displacement of [3H]Rauwolscine from human alpha 2B adrenergic receptor expressed in HEK293T cells by radioligand binding assay; format: cell-based
How it was run: (§2)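 Ki values were calculated from the radioligand displacement data.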

[9] = tested on: Mus musculus; test: Toxicity in C57BL/6J mouse assessed as reduction in alkaline phosphatase level at 5 mg/kg, ip treated daily for 7 consecutive days measured after 24 hrs post last dose […]; format: organism-based; conditions: in vivo; how it was run: as §1
[10] = tested on: Mus musculus; test: Toxicity in C57BL/6J mouse assessed as decrease in blood urea nitrogen level at 5 mg/kg, ip treated daily for 7 consecutive days measured after 24 hrs post last dose […]; conditions: in vivo
[11] = molecular target: Beta-3 adrenergic receptor (Homo sapiens, UniProt P13945); test: Displacement of [3H]CGP12177 from human beta 3 adrenergic receptor expressed in HEK293FlpIN cells by radioligand binding assay; format: cell-based; how it was run: as §2
[12] = molecular target: Alpha-1D adrenergic receptor (Homo sapiens) (UniProt P25100); test: Displacement of [3H]Prazosin from human alpha 1D adrenergic receptor expressed in HEK cells by radioligand binding assay relative to control; format: cell-based; conditions: concentration not given here
[13] = tested on: Mus musculus; test: Toxicity in C57BL/6J mouse assessed as effect on kidney weight at 5 mg/kg, ip treated daily for 7 consecutive days measured after 24 hrs post last dose; format: organism-based; conditions: in vivo
How it was run: (§3)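 Female C57BL6 mice treated 5 mg/kg i.p. once daily for seven days; killed 24 h after final injection and organs collected and weighed.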

[14] = tested on: Mus musculus; test: Toxicity in C57BL/6J mouse assessed as albumin level at 5 mg/kg, ip treated daily for 7 consecutive days measured after 24 hrs post last dose […]; format: organism-based; conditions: in vivo; how it was run: as §1
[15] = tested on: Mus musculus; test: Toxicity in C57BL/6J mouse assessed as creatine kinase level at 5 mg/kg, ip treated daily for 7 consecutive days measured after 24 hrs post last dose […]; format: organism-based; conditions: in vivo; how it was run: as §1
[16] = tested on: Mus musculus; test: Toxicity in C57BL/6J mouse assessed as effect on heart weight at 5 mg/kg, ip treated daily for 7 consecutive days measured after 24 hrs post last dose; format: organism-based; conditions: in vivo; how it was run: as §3
[17] = tested on: Mus musculus; test: Toxicity in C57BL/6J mouse assessed as cholestasis level at 5 mg/kg, ip treated daily for 7 consecutive days measured after 24 hrs post last dose […]; format: organism-based; conditions: in vivo; how it was run: as §1
[18] = tested on: Mus musculus; test: Toxicity in C57BL/6J mouse assessed as effect on brain weight at 5 mg/kg, ip treated daily for 7 consecutive days measured after 24 hrs post last dose; format: organism-based; conditions: in vivo; how it was run: as §3
[19] = tested on: Mus musculus; test: Toxicity in C57BL/6J mouse assessed as effect on spleen weight at 5 mg/kg, ip treated daily for 7 consecutive days measured after 24 hrs post last dose; format: organism-based; conditions: in vivo; how it was run: as §3
[20] = Drug distribution in C57BL/6J mouse brain at 5 mg/kg, ip treated daily for 7 consecutive days measured after 24 hrs post last dose by LC/MS/MS analysis; format: ADME, organism-based; conditions: in vivo
How it was run: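 Female C57BL6 mice dosed 5 mg/kg i.p. once daily for seven consecutive days; sacrificed 24 h after last injection, organs stored at −80 °C. Plasma, brain, lungs and adipose tissue analysed by LC-MS/MS for drug concentration (nM); n = 5.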

[21] = tested on: Mus musculus; test: Toxicity in C57BL/6J mouse assessed as minerals level at 5 mg/kg, ip treated daily for 7 consecutive days measured after 24 hrs post last dose […]; format: organism-based; conditions: in vivo; how it was run: as §1
[22] = tested on: Mus musculus; test: Toxicity in C57BL/6J mouse assessed as ratio of albumin to globulin level at 5 mg/kg, ip treated daily for 7 consecutive days measured after 24 hrs post last dose […]; format: organism-based; conditions: in vivo; how it was run: as §1
[23] = tested on: Mus musculus; test: Toxicity in C57BL/6J mouse assessed as electrolytes level at 5 mg/kg, ip treated daily for 7 consecutive days measured after 24 hrs post last dose […]; format: organism-based; conditions: in vivo; how it was run: as §1
[24] = tested on: Mus musculus; test: Toxicity in C57BL/6J mouse assessed as globulin level at 5 mg/kg, ip treated daily for 7 consecutive days measured after 24 hrs post last dose […]; format: organism-based; conditions: in vivo; how it was run: as §1
[25] = tested on: Mus musculus; test: Toxicity in C57BL/6J mouse assessed as aspartate aminotransferase level at 5 mg/kg, ip treated daily for 7 consecutive days measured after 24 hrs post last dose […]; format: organism-based; conditions: in vivo; how it was run: as §1
[26] = tested on: Mus musculus; test: Toxicity in C57BL/6J mouse assessed as alanine aminotransferase level at 5 mg/kg, ip treated daily for 7 consecutive days measured after 24 hrs post last dose […]; format: organism-based; conditions: in vivo; how it was run: as §1
[27] = tested on: Mus musculus; test: Toxicity in C57BL/6J mouse assessed as bilirubin level at 5 mg/kg, ip treated daily for 7 consecutive days measured after 24 hrs post last dose […]; format: organism-based; conditions: in vivo; how it was run: as §1
[28] = tested on: Mus musculus; test: Toxicity in C57BL/6J mouse assessed as effect on lung weight at 5 mg/kg, ip treated daily for 7 consecutive days measured after 24 hrs post last dose; format: organism-based; conditions: in vivo; how it was run: as §3
[29] = tested on: Mus musculus; test: Toxicity in C57BL/6J mouse assessed as amylase level at 5 mg/kg, ip treated daily for 7 consecutive days measured after 24 hrs post last dose […]; format: organism-based; conditions: in vivo; how it was run: as §1
[30] = tested on: Mus musculus; test: Toxicity in C57BL/6J mouse assessed as total protein level at 5 mg/kg, ip treated daily for 7 consecutive days measured after 24 hrs post last dose […]; format: organism-based; conditions: in vivo; how it was run: as §1
[31] = tested on: Mus musculus; test: Toxicity in C57BL/6J mouse assessed as effect on liver weight at 5 mg/kg, ip treated daily for 7 consecutive days measured after 24 hrs post last dose; format: organism-based; conditions: in vivo; how it was run: as §3
[32] = Tmax in C57BL/6J mouse brain at 10 mg/kg, ip treated daily for 7 consecutive days by LC/MS/MS analysis; format: ADME, organism-based

Sodium-dependent serotonin transporter, sequence (P31645 whole entry): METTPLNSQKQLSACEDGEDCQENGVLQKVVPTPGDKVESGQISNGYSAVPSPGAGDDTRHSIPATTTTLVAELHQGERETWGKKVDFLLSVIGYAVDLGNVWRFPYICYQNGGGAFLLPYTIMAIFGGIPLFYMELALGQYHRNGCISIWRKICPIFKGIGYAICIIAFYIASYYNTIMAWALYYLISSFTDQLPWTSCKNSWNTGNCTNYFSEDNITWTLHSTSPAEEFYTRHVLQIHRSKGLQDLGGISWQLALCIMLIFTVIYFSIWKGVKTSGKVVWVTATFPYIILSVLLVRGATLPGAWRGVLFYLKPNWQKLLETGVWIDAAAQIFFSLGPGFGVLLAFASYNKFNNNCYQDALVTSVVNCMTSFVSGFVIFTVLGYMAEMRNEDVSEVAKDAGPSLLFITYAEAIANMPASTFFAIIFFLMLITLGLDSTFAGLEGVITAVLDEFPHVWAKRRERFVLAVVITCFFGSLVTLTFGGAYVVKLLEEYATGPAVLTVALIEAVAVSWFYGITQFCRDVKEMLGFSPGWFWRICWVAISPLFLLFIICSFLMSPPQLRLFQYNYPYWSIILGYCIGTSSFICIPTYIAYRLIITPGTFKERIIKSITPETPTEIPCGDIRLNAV
T1 sequence (P35367 whole entry): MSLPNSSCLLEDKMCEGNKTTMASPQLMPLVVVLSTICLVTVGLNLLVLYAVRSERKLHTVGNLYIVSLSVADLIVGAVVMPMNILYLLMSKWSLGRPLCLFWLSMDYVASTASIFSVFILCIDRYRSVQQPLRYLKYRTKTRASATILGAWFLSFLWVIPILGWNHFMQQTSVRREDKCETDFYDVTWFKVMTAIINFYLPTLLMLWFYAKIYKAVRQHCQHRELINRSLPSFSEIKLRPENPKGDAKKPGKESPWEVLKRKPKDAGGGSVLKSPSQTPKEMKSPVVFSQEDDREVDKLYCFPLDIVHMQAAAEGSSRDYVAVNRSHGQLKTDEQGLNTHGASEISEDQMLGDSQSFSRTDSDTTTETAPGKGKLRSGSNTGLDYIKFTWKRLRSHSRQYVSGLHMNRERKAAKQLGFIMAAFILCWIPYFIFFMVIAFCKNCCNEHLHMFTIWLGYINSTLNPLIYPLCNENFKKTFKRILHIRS
5-hydroxytryptamine receptor 5A, sequence (P47898 whole entry): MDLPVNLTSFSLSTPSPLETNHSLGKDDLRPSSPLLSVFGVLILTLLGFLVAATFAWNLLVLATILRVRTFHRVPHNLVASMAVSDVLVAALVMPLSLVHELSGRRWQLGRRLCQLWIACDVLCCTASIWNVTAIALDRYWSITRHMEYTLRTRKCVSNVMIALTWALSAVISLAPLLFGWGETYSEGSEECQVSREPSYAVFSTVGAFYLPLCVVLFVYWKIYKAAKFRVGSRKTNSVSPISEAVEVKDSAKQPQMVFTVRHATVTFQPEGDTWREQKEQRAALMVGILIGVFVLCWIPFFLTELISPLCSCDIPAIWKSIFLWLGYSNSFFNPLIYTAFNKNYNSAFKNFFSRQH
5-hydroxytryptamine receptor 6, sequence (P50406 whole entry): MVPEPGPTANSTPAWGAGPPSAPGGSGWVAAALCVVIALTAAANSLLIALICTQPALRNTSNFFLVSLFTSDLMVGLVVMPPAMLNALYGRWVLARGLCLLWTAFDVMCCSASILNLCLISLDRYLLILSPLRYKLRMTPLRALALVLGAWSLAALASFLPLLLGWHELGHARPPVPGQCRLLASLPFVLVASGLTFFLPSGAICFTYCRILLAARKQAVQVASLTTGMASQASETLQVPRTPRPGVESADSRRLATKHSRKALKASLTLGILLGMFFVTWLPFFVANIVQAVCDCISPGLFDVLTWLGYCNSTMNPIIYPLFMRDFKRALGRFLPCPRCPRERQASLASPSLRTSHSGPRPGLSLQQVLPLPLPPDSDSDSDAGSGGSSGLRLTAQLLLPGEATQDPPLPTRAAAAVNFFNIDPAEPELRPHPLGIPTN
Alpha-1D adrenergic receptor (Homo sapiens), sequence (P25100 whole entry): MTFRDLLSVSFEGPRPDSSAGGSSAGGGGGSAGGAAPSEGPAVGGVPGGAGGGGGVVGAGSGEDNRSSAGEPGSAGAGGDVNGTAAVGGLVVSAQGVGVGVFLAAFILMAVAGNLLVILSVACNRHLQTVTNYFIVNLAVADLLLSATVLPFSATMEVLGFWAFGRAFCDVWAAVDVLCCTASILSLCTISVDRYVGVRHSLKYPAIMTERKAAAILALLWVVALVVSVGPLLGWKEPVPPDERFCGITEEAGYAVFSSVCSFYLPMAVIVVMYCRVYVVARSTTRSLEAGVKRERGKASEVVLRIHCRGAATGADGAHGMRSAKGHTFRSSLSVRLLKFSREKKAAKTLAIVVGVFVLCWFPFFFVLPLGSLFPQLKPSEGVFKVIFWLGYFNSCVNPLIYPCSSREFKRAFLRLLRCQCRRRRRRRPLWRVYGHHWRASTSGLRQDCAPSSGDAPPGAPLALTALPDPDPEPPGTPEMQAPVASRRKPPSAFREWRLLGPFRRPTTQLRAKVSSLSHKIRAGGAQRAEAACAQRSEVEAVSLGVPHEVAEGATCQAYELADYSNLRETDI
Beta-3 adrenergic receptor, sequence (P13945 whole entry): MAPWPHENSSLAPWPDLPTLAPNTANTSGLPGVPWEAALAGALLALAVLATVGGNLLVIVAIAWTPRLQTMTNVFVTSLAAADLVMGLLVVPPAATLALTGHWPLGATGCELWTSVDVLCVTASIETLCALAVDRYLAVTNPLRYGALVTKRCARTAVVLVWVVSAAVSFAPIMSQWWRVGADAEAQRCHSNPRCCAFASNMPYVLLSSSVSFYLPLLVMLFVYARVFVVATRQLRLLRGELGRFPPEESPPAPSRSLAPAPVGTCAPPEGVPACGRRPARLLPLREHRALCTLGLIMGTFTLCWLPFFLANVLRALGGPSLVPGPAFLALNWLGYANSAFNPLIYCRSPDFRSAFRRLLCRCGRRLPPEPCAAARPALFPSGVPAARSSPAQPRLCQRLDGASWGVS
Alpha-2B adrenergic receptor (Homo sapiens), sequence (P18089 whole entry): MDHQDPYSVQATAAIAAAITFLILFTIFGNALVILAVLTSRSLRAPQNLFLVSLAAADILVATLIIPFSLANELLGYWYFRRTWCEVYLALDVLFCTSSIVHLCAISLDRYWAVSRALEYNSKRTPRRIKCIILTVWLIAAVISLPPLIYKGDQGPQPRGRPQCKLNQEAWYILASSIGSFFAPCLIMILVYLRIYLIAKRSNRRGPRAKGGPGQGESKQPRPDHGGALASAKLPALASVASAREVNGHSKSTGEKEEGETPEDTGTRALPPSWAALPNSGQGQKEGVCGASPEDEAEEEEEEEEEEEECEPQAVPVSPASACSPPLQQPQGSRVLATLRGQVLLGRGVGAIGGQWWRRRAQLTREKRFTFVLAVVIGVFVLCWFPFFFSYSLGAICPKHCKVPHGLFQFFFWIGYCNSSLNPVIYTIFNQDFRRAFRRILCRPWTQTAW
Alpha-2B adrenergic receptor, sequence (P18089 whole entry): as above

**Q.** Which inhibition [1] does the source give for `OC1(c2ccc(Cl)c(C(F)(F)F)c2)CCN(CCCC=C(c2ccc(F)cc2)c2ccc(F)cc2)CC1` here?
**A.** 64.6%

**Q.** What about the Ki ([2]; read-out: Ki) of the same compound?
**A.** 718 nM

**Q.** What does the source list for `OC1(c2ccc(Cl)c(C(F)(F)F)c2)CCN(CCCCN(c2ccc(F)cc2)c2ccc(F)cc2)CC1`?
**A.** Ki [3]: 10000 nM; Ki ([4]; read-out: Ki): 4150 nM; Ki [5]: 1670 nM; Ki [2]: Not Active

**Q.** With `OC1(c2ccc(Cl)c(C(F)(F)F)c2)CCN(CCCC(c2ccc(F)cc2)c2ccc(F)cc2)CC1` [PENFLURIDOL] as the compound, how does the inhibition [6] read?
**A.** 95.6%

**Q.** What about the Activity [7] of the same compound?
**A.** Toxic

**Q.** And the inhibition [1]?
**A.** 84%

**Q.** And the Ki [8]?
**A.** 401 nM

**Q.** What about the Activity [9] of the same compound?
**A.** Toxic

**Q.** And the Activity [10]?
**A.** Toxic

**Q.** What about the Ki [11] of the same compound?
**A.** 515 nM

**Q.** And the inhibition [12]?
**A.** 95.7%

**Q.** Which results are given for `OC1(c2ccc(Cl)c(C(F)(F)F)c2)CCN(CCCC(c2ccccc2)c2ccccc2)CC1`?
**A.** Ki [3]: 1180 nM; Ki ([4]; cho): Not Active; Ki [5]: 1690 nM

**Q.** With `OC1(c2ccc(Cl)c(C(F)(F)F)c2)CCN(CCCN(c2ccc(F)cc2)c2ccc(F)cc2)CC1` as the compound, how does the Ki [3] read?
**A.** 903 nM

**Q.** What about the inhibition [1] of the same compound?
**A.** 88.5%

**Q.** What about the Ki [5] of the same compound?
**A.** 1680 nM

**Q.** What about the Ki ([2]; read-out: Ki) of the same compound?
**A.** 814 nM

**Q.** Which inhibition [1] does the source give for `OC1(c2ccc(Cl)c(C(F)(F)F)c2)CCN(CCCCCc2ccc(F)cc2)CC1` here?
**A.** 69.2%

**Q.** What about the Ki ([2]; read-out: Ki) of the same compound?
**A.** 718 nM

**Q.** What does the source list for `OC1(c2ccc(Cl)c(C(F)(F)F)c2)CCN(CCCCC(c2ccc(F)cc2)c2ccc(F)cc2)CC1`?
**A.** Activity [13]: Non-Toxic; Ki [3]: 428 nM; Activity [14]: Non-Toxic; Activity [15]: Non-Toxic; Activity [7]: Non-Toxic; Activity [16]: Non-Toxic; Activity [17]: Non-Toxic; Activity [18]: Non-Toxic; Ki ([4]; read-out: Ki): 894 nM; Activity [19]: Non-Toxic; Drug uptake [20]: Active; Activity [21]: Non-Toxic; Activity [22]: Non-Toxic; Activity [9]: Non-Toxic; Activity [23]: Non-Toxic; Activity [24]: Non-Toxic; Activity [25]: Non-Toxic; Activity [10]: Non-Toxic; Activity [26]: Non-Toxic; Ki [5]: 1670 nM; Activity [27]: Non-Toxic; Activity [28]: Non-Toxic; Activity [29]: Non-Toxic; Activity [30]: Non-Toxic; Activity [31]: Non-Toxic

**Q.** With `COc1ccc(N(CCCCN2CCC(O)(c3ccc(Cl)c(C(F)(F)F)c3)CC2)c2ccc(OC)cc2)cc1` as the compound, how does the Activity [13] read?
**A.** Non-Toxic

**Q.** What about the Ki [3] of the same compound?
**A.** 1310 nM

**Q.** And the Activity [14]?
**A.** Non-Toxic

**Q.** What about the Activity [15] of the same compound?
**A.** Non-Toxic

**Q.** What about the Activity [7] of the same compound?
**A.** Non-Toxic

**Q.** And the Tmax [32]?
**A.** 6 h

**Q.** What about the Activity [16] of the same compound?
**A.** Non-Toxic

**Q.** And the inhibition [1]?
**A.** 71.9%

**Q.** What about the Activity [17] of the same compound?
**A.** Non-Toxic

**Q.** And the Activity [18]?
**A.** Non-Toxic

**Q.** And the Ki ([4]; read-out: Ki)?
**A.** 4970 nM

**Q.** What about the Activity [19] of the same compound?
**A.** Non-Toxic

**Q.** What about the Drug uptake [20] of the same compound?
**A.** Active

**Q.** What about the Activity [21] of the same compound?
**A.** Non-Toxic

**Q.** And the Activity [22]?
**A.** Non-Toxic

**Q.** And the Activity [9]?
**A.** Non-Toxic

**Q.** And the Activity [23]?
**A.** Non-Toxic

**Q.** What about the Activity [24] of the same compound?
**A.** Non-Toxic

**Q.** What about the Activity [25] of the same compound?
**A.** Non-Toxic

**Q.** And the Activity [10]?
**A.** Non-Toxic

**Q.** What about the Activity [26] of the same compound?
**A.** Non-Toxic

**Q.** And the Ki [5]?
**A.** 1400 nM

**Q.** What about the Activity [27] of the same compound?
**A.** Non-Toxic

**Q.** What about the Activity [28] of the same compound?
**A.** Non-Toxic

**Q.** And the Activity [29]?
**A.** Non-Toxic

**Q.** And the Ki ([2]; read-out: Ki)?
**A.** 7030 nM

**Q.** What about the Activity [30] of the same compound?
**A.** Non-Toxic

**Q.** What about the Activity [31] of the same compound?
**A.** Non-Toxic
